Screening data: PubChem, several laboratories
p97 inhibitor – inhibitors of human p97 ATPase. P55072. recombinant p97 ATPase, Kinase-Glo ATP luminescence, 3 h. inhibition, % at 8 µM. 220,000 compounds, 0.42% hits. AID 1481; in the data active means inhibition above about 15%;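 further: 0% = DMSO vehicle and 100% = wells lacking enzyme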
Target sequence (P55072 whole entry, looked up): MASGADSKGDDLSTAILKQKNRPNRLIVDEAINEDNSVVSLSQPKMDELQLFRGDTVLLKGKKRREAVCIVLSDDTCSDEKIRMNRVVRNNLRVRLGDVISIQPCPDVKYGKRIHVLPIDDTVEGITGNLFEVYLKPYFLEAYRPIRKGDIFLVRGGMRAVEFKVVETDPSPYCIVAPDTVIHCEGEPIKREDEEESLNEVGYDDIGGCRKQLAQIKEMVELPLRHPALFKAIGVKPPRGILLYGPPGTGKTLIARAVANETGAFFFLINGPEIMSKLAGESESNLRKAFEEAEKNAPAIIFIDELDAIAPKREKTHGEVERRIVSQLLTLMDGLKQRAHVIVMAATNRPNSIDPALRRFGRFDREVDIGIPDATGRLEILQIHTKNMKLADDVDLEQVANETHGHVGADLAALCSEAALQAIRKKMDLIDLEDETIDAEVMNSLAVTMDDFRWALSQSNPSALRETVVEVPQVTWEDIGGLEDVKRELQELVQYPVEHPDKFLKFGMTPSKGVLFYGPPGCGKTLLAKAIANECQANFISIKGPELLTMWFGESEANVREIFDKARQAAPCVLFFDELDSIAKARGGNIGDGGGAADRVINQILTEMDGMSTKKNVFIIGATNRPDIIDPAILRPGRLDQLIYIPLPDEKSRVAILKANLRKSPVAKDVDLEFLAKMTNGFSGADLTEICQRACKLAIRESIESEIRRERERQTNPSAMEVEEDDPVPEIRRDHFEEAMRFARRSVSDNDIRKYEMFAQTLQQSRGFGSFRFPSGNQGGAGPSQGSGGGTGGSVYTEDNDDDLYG
CHOP inh – CHOP inhibition in unfolded protein response. CHO-K1 CHOP-promoter luciferase, tunicamycin-induced, 15-18 h. inhibition, % at 10 µM. 220,000 compounds, 3.8% hits. AID 2732;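 active means compounds that reduced the stress-induced luciferase reporter signal by more than about 70% of percent inhibition, limit read from the data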;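 further: 0% = tunicamycin plus vehicle and 100% = wells without tunicamycin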
HCV NS3 hel inh – blocks Hepatitis C virus NS3 helicase unwinding; inhibition, % at 10.9 µM; NS3 helicase DNA unwinding, Cy5 molecular beacon fluorescence; 290,000 compounds, 0.56% hits;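 active means inhibition above the mean of all tested compounds plus 3 SD, set per campaign, cut at about 35% in these data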;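 further: 0% = DMSO wells and 100% = thioflavine S control wells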
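Compound dosing – single dose, 10.9 µM nominal final, DMSO 0.8% final · System – NS3 helicase fragment of HCV · Buffer or medium – MOPS pH 6.5, MgCl2, DTT, Tween20, BSA · Signal – Cy5 beacon fluorescence read at start and 1 h · Also added – annealed dual-labelled DNA beacon duplex, ATP-started · Schedule – 1 h at 25 °C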
UPR XBP1 act – activators of adaptive arm of unfolded protein response (XBP1); 330,000 compounds, 0.33% hits; CHO-XBP1 luciferase reporter, IRE1-XBP1 UPR activation, luminescence; percent of tunicamycin response, DMSO as zero; activation, % at 20 µM;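 active means versus positive control, 20 µM dose yields 30% or more activation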;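 further: 100% = tunicamycin at 10 µg/mL and 0% = DMSO only wells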
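Material: CHO cell line with stable XBP1 luciferase reporter; buffer or medium: F12 medium containing 10% fetal bovine serum; compound: single point, 20 µM final compound, 1% DMSO; incubation: 6 h treatment, 37 °C; measured by: glow luminescence from Steady-Glo reagent; evaluation: activation, % of tunicamycin; control set: tunicamycin high, DMSO low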
M18AAP inhibitor – blocks P. falciparum M18 aspartyl aminopeptidase | recombinant PfM18AAP, H-Glu-NHMec fluorogenic cleavage | inhibition, % at 7.35 µM | 290,000 compounds, 1.2% hits | AID 1822;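 active means inhibition above the campaign mean inhibition over all tested compounds plus 3 SD, cut at about 28% in these data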;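 further: 0% = plate median of test compound wells and 100% = 2 mM ZnCl2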
UPR CHOP act – apoptotic UPR (CHOP) activation; CHO-CHOP luciferase reporter, luminescence; percent of tunicamycin response over DMSO baseline; activation, % at 10 µM; 330,000 compounds, 0.34% hits; AID 449763;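 active means at 10 µM dose, activation of 40% or more, normalized to positive control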;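 further: 100% = tunicamycin at 10 µg/mL and 0% = DMSO alone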
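System: CHO-CHOP luciferase reporter cell line | Buffer or medium: F12 medium containing 10% fetal bovine serum | Doses: One dose, 10 µM in 0.5% DMSO | Times: 6 h compound exposure at 37 °C after overnight seeding | Signal: Luciferase luminescence | Read-out: % activation vs tunicamycin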
CHOP UPR conf – apoptotic UPR (CHOP) activation, confirmed; shares compounds with UPR CHOP act; CHO-CHOP cells, CHOP-luciferase reporter luminescence; percent of tunicamycin response, DMSO as zero; activation, % at 10 µM; 1,000 compounds, 64% hits; in the data active means activation above about 33%;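 further: 0% = DMSO wells and 100% = tunicamycin 10 µg/mL wells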
Numbers without * were called inactive. An excerpt weighted towards active compounds, which were near 4.5% of everything screened.

CCN(CC)c1ccc(/C=C2\C(=O)N(c3nnc(C)c(=O)[nH]3)N=C2C)cc1 was read as p97 inhibitor -7.4, CHOP inh -150.4, HCV NS3 hel inh -2.2, UPR XBP1 act -0.5, M18AAP inhibitor -4.3, UPR CHOP act 221.4* and CHOP UPR conf 832.2*.
O=C(COc1ncnc2ccccc12)NCC1CCCO1 (centres undefined) was read as p97 inhibitor -1.1, CHOP inh 1.2, HCV NS3 hel inh -12.7, UPR XBP1 act 2.4, M18AAP inhibitor -0.8 and UPR CHOP act -0.4.
`Cc1cc(OCC(=O)NCCCn2ccnc2)c2c(C)c(C)c(=O)oc2c1` gave HCV NS3 hel inh 5.7, UPR XBP1 act -3.0, M18AAP inhibitor -4.1 and UPR CHOP act 0.8.
O=[N+]([O-])c1ccc(Sc2nnnn2-c2ccccc2)nc1 was read as p97 inhibitor 4.5, CHOP inh -265.5, HCV NS3 hel inh 7.1, UPR XBP1 act -0.8, M18AAP inhibitor -10.1, UPR CHOP act 126.0* and CHOP UPR conf 101.5*.
Cc1c(C#N)c(NC(=O)CCl)n(Cc2ccccc2)c1C was read as p97 inhibitor 6.7, CHOP inh -11.5, HCV NS3 hel inh -4.7, UPR XBP1 act -4.9, M18AAP inhibitor 11.0, UPR CHOP act 112.9* and CHOP UPR conf 56.6*.
COc1ccccc1CN1CCNC(=O)C1CC(=O)NC1CCCCCC1 (centres undefined) was read as HCV NS3 hel inh -23.6, UPR XBP1 act -5.0, M18AAP inhibitor 7.1 and UPR CHOP act -0.9.
CCCCn1c(NCc2ccccc2NS(=O)(=O)c2ccc(C)cc2)nc2ccccc21 was read as p97 inhibitor 3.0, CHOP inh 12.1, HCV NS3 hel inh 6.5, UPR XBP1 act -6.9, M18AAP inhibitor 3.4 and UPR CHOP act 0.9.
Screening C=CCNC(=S)N/N=C(\C)c1ccccn1 returned p97 inhibitor 2.4, CHOP inh 39.6, HCV NS3 hel inh -0.4, UPR XBP1 act 1.4, M18AAP inhibitor 20.2, UPR CHOP act 211.4* and CHOP UPR conf 203.3*.
`O=C(CCC1CCCN(C(=O)c2ccc3c(c2)OCO3)C1)NCc1ccc(F)c(F)c1` (centres undefined) gave p97 inhibitor -5.8, CHOP inh -14.2, HCV NS3 hel inh -0.5, UPR XBP1 act -0.7, M18AAP inhibitor -0.9 and UPR CHOP act -1.1.
For CCOC(=O)c1cc(S(=O)(=O)Nc2ccc(OC)cc2OC)cn1C the results were HCV NS3 hel inh 0.7, UPR XBP1 act -6.8, M18AAP inhibitor -10.4 and UPR CHOP act -0.2.
O=[n+]1c2c(n([O-])c3cc(F)c(N4CCCC4)cc31)CCC2 was read as p97 inhibitor 2.9, HCV NS3 hel inh 7.0, UPR XBP1 act 23.6, M18AAP inhibitor 7.8, UPR CHOP act 40.8* and CHOP UPR conf -0.7.
Cc1cc(C(=O)CCl)c(C)n1Cc1ccco1 was read as p97 inhibitor 2.2, CHOP inh -143.1, HCV NS3 hel inh 10.6, UPR XBP1 act -1.0, M18AAP inhibitor -4.3, UPR CHOP act 98.7* and CHOP UPR conf 235.6*.
For Cc1noc2ncnc(Sc3ccc(Cl)cc3)c12 the results were p97 inhibitor 0.2, CHOP inh -7.3, HCV NS3 hel inh -0.7, UPR XBP1 act -6.3, M18AAP inhibitor -5.2, UPR CHOP act 188.4* and CHOP UPR conf 117.9*.
For CCCN1C/C(=C/c2ccc3c(c2)OCO3)C(=O)/C(=C/c2ccc3c(c2)OCO3)C1 the results were p97 inhibitor -1.7, CHOP inh 97.2*, HCV NS3 hel inh -0.3, UPR XBP1 act 6.4, M18AAP inhibitor 9.2, UPR CHOP act 54.6* and CHOP UPR conf 115.4*.
For Cc1c(C#N)c(NC(=O)CCl)n(Cc2cccs2)c1C the results were p97 inhibitor -2.2, CHOP inh 53.1, HCV NS3 hel inh 6.7, UPR XBP1 act -2.2, M18AAP inhibitor -3.6, UPR CHOP act 86.8* and CHOP UPR conf 71.4*.
Screening C/C(=N\NC(=O)c1ccc(F)cc1)c1ccccn1 returned HCV NS3 hel inh -11.6, UPR XBP1 act -1.0, M18AAP inhibitor -11.0, UPR CHOP act 302.8* and CHOP UPR conf 266.7*.
Screening Cc1cc(C(=O)CCl)c(C)n1CCc1ccccc1 returned p97 inhibitor 5.2, CHOP inh 33.4, HCV NS3 hel inh 4.2, UPR XBP1 act 6.4, M18AAP inhibitor 1.4, UPR CHOP act 195.7* and CHOP UPR conf 204.1*.
Screening OCC[C@@H]1C[C@H](O)[C@@H](O)[C@@]2(OCCCc3ccccc32)O1 returned HCV NS3 hel inh -0.6, UPR XBP1 act 2.2, M18AAP inhibitor 2.6 and UPR CHOP act -1.2.
O=C(NC1CCCC1)C(c1ccc(F)cc1)N(Cc1ccc(Cl)cc1)C(=O)CCl (centres undefined) was read as p97 inhibitor -1.2, CHOP inh 106.2*, HCV NS3 hel inh 3.7, UPR XBP1 act 1.8, M18AAP inhibitor -7.7, UPR CHOP act 149.1* and CHOP UPR conf 70.3*.
For COc1ccc(/C=C/C(=O)c2ccc([N+](=O)[O-])o2)cc1 the results were UPR XBP1 act -6.4, UPR CHOP act 88.9* and CHOP UPR conf 98.5*.
CCCCCCCCOc1ccc(C2OC34CCCCC3C(C#N)(C#N)C2(C#N)C(=N)O4)cc1 (centres undefined) was read as p97 inhibitor 1.9, CHOP inh -46.2, HCV NS3 hel inh 3.7, UPR XBP1 act -1.9, M18AAP inhibitor -9.4, UPR CHOP act 45.0* and CHOP UPR conf 28.6.
COc1cc2c(cc1NC(=O)c1ccc(C(C)(C)C)cc1)CCCC2 was read as p97 inhibitor 2.6, CHOP inh 0.5, HCV NS3 hel inh 3.7, UPR XBP1 act -1.8, M18AAP inhibitor -5.2 and UPR CHOP act -1.3.
Screening CCCCS(=O)(=O)N1CCCC(C(=O)Nc2ccc3c(c2)CCC3)C1 (centres undefined) returned HCV NS3 hel inh 0.9, UPR XBP1 act -2.7, M18AAP inhibitor -4.3 and UPR CHOP act 2.9.
Screening CC1=CN2C(=N)/C(=C/c3cn(CCCOc4ccccc4C)c4ccccc34)C(=O)N=C2S1 returned p97 inhibitor -1.9, CHOP inh 62.3, HCV NS3 hel inh 3.2, UPR XBP1 act 28.9, M18AAP inhibitor -2.2, UPR CHOP act 44.3* and CHOP UPR conf 28.7.
Cc1ccc(Cn2c(=O)cc(C(=O)O)c3ccccc32)cc1 was read as p97 inhibitor 2.3, CHOP inh 18.8, HCV NS3 hel inh -0.9, UPR XBP1 act -2.4, M18AAP inhibitor -5.9 and UPR CHOP act 0.1.
For Cc1noc(C)c1CCC(=O)N1CCCC(N2CCN(c3ccc(F)cc3)CC2)C1 (centres undefined) the results were HCV NS3 hel inh -6.0, UPR XBP1 act -0.9, M18AAP inhibitor 7.5 and UPR CHOP act 0.8.
